# Laboratory results from ChEMBL document CHEMBL1123757, “Selective thromboxane synthetase inhibitors and antihypertensive agents. New derivatives of 4-hydrazino-5H-pyridazino[4,5-b]indole, 4-hydrazinopyridazino[4,5-a]indole, and related compounds” (J Med Chem, 1987).
# How the values were obtained:
# Rattus norvegicus [1] = assay: Antihypertensive activity in spontaneously hypertensive rats (SHR) measured by percentage fall in cardiac rhythm (CR) at 25 mg/kg administered perorally at 24 h;No significance; type: functional, organism-based; design: dose 25 mg/kg; conditions: Heart
# Procedure, shortened: (§1)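 Conscious SHR (Okamoto strain), 8 weeks old, male and female, 300–350 g, systolic BP ≥190 mmHg, CR 400–650 beats/min. Given ip or po at 2.5 mL/kg in normal saline or saline with 0.2% (carboxymethyl)cellulose and 1.0% Tween 80. Tail AP and CR recorded by mechanical transduction at 1, 3, 5 and 24 h, five animals per dose. Effect expressed as % fall versus control.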
# Rattus norvegicus [2] = assay: Percent increase in cardiac rhythm, directly measured on carotid (iv on the jugular vein) of spontaneously hypertensive rats at 1 mg/kg after 240 minutes;No significance; type: functional, organism-based; design: dose 1 mg/kg; conditions: Heart
# Procedure, shortened: (§2)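 Anesthetized (sodium pentobarbital, 70 mg/kg) male and female Okamoto SHR, 8 weeks old, 300–350 g. Given iv into the jugular vein in normal saline. Arterial pressure and cardiac rhythm are recorded directly from the carotid by polygraph at set times after dosing. Each is expressed as percent change from the pre-dose control value.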
# Cavia porcellus [3] = assay: Ex vivo inhibition of platelet aggregation induced by AA at 30 mg/kg; No significance; type: functional, organism-based; design: dose 30 mg/kg
# Procedure, shortened: (§3)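 Fasted male or female guinea pigs (250–300 g, five per group) dosed orally in normal saline or saline with 0.2% (carboxymethyl)cellulose/1.0% Tween 80; controls given vehicle. Under ether, cardiac blood collected into 3.8% citrate. PRP adjusted to […] and aggregation induced by ADP (second wave) or AA, read by absorbance aggregometry. PGE2 and TXB2 measured by RIA.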
# Rattus norvegicus [4] = assay: Percent increase in cardiac rhythm, directly measured on carotid (iv on the jugular vein) of spontaneously hypertensive rats at 1 mg/kg after 180 minutes;No significance; type: functional, organism-based; design: dose 1 mg/kg; conditions: Heart; procedure, shortened: as §2
# Rattus norvegicus [5] = assay: Antihypertensive activity in spontaneously hypertensive rats (SHR) measured by percentage fall in cardiac rhythm (CR) at 1 mg/kg administered intraperitoneally at 5 h;No significance; type: functional, organism-based; design: dose 1 mg/kg; conditions: Heart
# Procedure, shortened: (§4)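 Unanesthetized Okamoto-strain SHR, male and female, 8 weeks old, 300–350 g, systolic pressure ≥190 mmHg, heart rate 400–650 beats/min; five animals per dose. Given ip at 2.5 mL/kg, dissolved or suspended in normal saline or saline with 0.2% (carboxymethyl)cellulose and 1.0% Tween 80. Tail AP and CR recorded by mechanical transduction at set times; reported as percentage fall from control.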
# Cavia porcellus [6] = assay: Ex vivo inhibition of platelet aggregation induced by AA at 50 mg/kg; No significance; type: functional, organism-based; design: dose 50 mg/kg; procedure, shortened: as §3
# Rattus norvegicus [7] = assay: Percent increase in cardiac rhythm, directly measured on carotid (iv on the jugular vein) of spontaneously hypertensive rats at 1 mg/kg after 5 minutes;No significance; type: functional, organism-based; design: dose 1 mg/kg; conditions: Heart; procedure, shortened: as §2
# Rattus norvegicus [8] = assay: Percent increase in cardiac rhythm, directly measured on carotid (iv on the jugular vein) of spontaneously hypertensive rats at 1 mg/kg after 120 minutes;No significance; type: functional, organism-based; design: dose 1 mg/kg; conditions: Heart; procedure, shortened: as §2
# [9] = target: T1, Thromboxane-A synthase (Homo sapiens) (UniProt P24557); assay: Effect on thromboxane synthetase activity on in vitro platelet aggregation induced by AA at 10e -5 M expressed as percent […] in TXB2; type: functional
# T1 sequence (whole entry): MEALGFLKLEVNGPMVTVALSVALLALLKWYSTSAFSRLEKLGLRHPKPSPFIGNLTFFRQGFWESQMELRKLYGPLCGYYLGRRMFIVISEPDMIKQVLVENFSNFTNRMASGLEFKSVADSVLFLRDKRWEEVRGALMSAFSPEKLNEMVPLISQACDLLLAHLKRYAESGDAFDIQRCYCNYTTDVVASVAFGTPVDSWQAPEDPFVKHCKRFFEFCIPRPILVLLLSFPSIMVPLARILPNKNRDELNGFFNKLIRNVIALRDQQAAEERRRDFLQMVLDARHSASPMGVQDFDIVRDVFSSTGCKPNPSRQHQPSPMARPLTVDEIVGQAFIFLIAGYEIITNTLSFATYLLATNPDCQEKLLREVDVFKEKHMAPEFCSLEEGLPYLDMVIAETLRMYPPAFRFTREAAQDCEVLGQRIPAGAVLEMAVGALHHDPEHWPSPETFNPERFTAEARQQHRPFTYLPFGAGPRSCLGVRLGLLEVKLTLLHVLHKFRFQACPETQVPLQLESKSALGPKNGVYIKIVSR
# Procedure, shortened: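 Human citrated PRP adjusted to 200 000 […], compound at 10^-5 M final in saline/10% ethylene glycol, incubated at 37 °C. Aggregation induced with arachidonic acid 0.6 mM and read by Born absorbance aggregometry. PGE2 and TXB2 in the aggregated samples measured by radioimmunoassay. n = 5.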
# Cavia porcellus [10] = assay: Ex vivo inhibition of platelet aggregation induced by ADP-II at 30 mg/kg; No significance; type: functional, organism-based; design: dose 30 mg/kg; procedure, shortened: as §3
# Rattus norvegicus [11] = assay: Antihypertensive activity in spontaneously hypertensive rats (SHR) measured by percentage fall in cardiac rhythm (CR) at 25 mg/kg administered perorally at 1 h;No significance; type: functional, organism-based; design: dose 25 mg/kg; conditions: Heart; procedure, shortened: as §1
# Rattus norvegicus [12] = assay: Antihypertensive activity in spontaneously hypertensive rats (SHR) measured by percentage fall in cardiac rhythm (CR) at 25 mg/kg administered intraperitoneally at 24 h;No significance; type: functional, organism-based; design: dose 25 mg/kg; conditions: Heart; procedure, shortened: as §4
# Rattus norvegicus [13] = assay: Antihypertensive activity in spontaneously hypertensive rats (SHR) measured by percentage fall in arterial pressure (AP) at 1 mg/kg administered intraperitoneally at 24 h;No significance; type: functional, organism-based; design: dose 1 mg/kg; conditions: Artery; procedure, shortened: as §4
# Rattus norvegicus [14] = assay: Percent increase in cardiac rhythm, directly measured on carotid (iv on the jugular vein) of spontaneously hypertensive rats at 1 mg/kg after 75 minutes;No significance; type: functional, organism-based; design: dose 1 mg/kg; conditions: Heart; procedure, shortened: as §2
# Rattus norvegicus [15] = assay: Antihypertensive activity in spontaneously hypertensive rats (SHR) measured by percentage fall in arterial pressure (AP) at 1 mg/kg administered intraperitoneally at 5 h;No significance significance; type: functional, organism-based; design: dose 1 mg/kg; conditions: Artery; procedure, shortened: as §4
# Cavia porcellus [16] = assay: Ex vivo inhibition of platelet aggregation induced by ADP-II at 50 mg/kg; No significance; type: functional, organism-based; design: dose 50 mg/kg; procedure, shortened: as §3
# Rattus norvegicus [17] = assay: Antihypertensive activity in spontaneously hypertensive rats (SHR) measured by percentage fall in cardiac rhythm (CR) at 1 mg/kg administered intraperitoneally at 24 h;No significance; type: functional, organism-based; design: dose 1 mg/kg; conditions: Heart; procedure, shortened: as §4
structure (smiles),measurement,setting,value
COc1ccc2[nH]c3c(NN)nncc3c2c1,Decrease in CR,Rattus norvegicus [1],No significant values
same,Increase,Rattus norvegicus [2],No significant values
same,inhibition,Cavia porcellus [3],No significant values
same,Increase,Rattus norvegicus [4],No significant values
same,Decrease in CR,Rattus norvegicus [5],No significant values
same,inhibition,Cavia porcellus [6],No significant values
same,Increase,Rattus norvegicus [7],No significant values
same,Increase,Rattus norvegicus [8],No significant values
same,inhibition,[9],40%
same,inhibition,Cavia porcellus [10],No significant values
same,Decrease in CR,Rattus norvegicus [11],No significant values
same,Decrease in CR,Rattus norvegicus [12],No significant values
same,Decrease in AP,Rattus norvegicus [13],No significant values
same,Increase,Rattus norvegicus [14],No significant values
same,Decrease in AP,Rattus norvegicus [15],No significant values
same,inhibition,Cavia porcellus [16],No significant values
same,Decrease in AP,Rattus norvegicus [17],No significant values
